Reference: ChEMBL document CHEMBL4689842, “EUbOPEN Chemogenomics Library wave 1” (2021)
Values joined by “and” are separate entries in the source; they are usually repeats but may differ in a detail not shown here. Equal entries are not always repeated.

System: Fibroblast
Assay: Multiplex assay against human fibroblast
Assay type: toxicity, cell-based
Summary of the method: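 Imaging took place on a CQ1 microscope at 37°C and 5% CO2 once compound had been added to live cells stained at seeding with Hoechst33342, BioTracker Green Microtubule Cytoskeleton Dye, MitoTracker Red and Annexin V Alexa Fluor 680. CellPathfinder machine-learning gating classed cells as Hoechst high-intensity objects or normal cells, classed normal cells as having healthy, pyknosed or fragmented nuclei, and classed pyknosed cells as mitotic or apoptotic. Tubulin, mitochondrial-mass and membrane-permeability phenotypes are per cents of the healthy-nucleus cells.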

[1] = 12 h, 1 µM, compound concentration 1 uM, replicate 1
[2] = 12 h, 1 µM, compound concentration 1 uM, replicate 2
[3] = 12 h, 10 µM, compound concentration 10 uM, replicate 1
[4] = 12 h, 10 µM, compound concentration 10 uM, replicate 2
[5] = 24 h, 1 µM, compound concentration 1 uM, replicate 1
[6] = 24 h, 1 µM, compound concentration 1 uM, replicate 2
[7] = 24 h, 10 µM, compound concentration 10 uM, replicate 1
[8] = 24 h, 10 µM, compound concentration 10 uM, replicate 2

## C=CC(=O)Nc1cccc(Oc2nc(Nc3ccc(N4CCN(C)CC4)cc3OC)ncc2Cl)c1
[1]
  Population Fragmented Nuclei (%): 28%
  Population Healthy Nuclei (%): 65%
  Population Hoechst High Intensity Objects (%): 24%
  Population Mitochondria Different-Phenotype (%): 14%
  Population Normal (%): 75%
  Population Pyknosed Nuclei (%): 6%
  Population Tubulin-Different-Phenotype (%): 45%
  Total Cell Count: 324
[2]
  Population Apoptotic (%): 60%
  Population Fragmented Nuclei (%): 44%
  Population Healthy Nuclei (%): 48%
  Population Hoechst High Intensity Objects (%): 23%
  Population Membrane Permeable-Phenotype (%): 5%
  Population Mitochondria Different-Phenotype (%): 26%
  Population Mitotic Cells (%): 40%
  Population Normal (%): 76%
  Population Pyknosed Nuclei (%): 7%
  Population Tubulin-Different-Phenotype (%): 64%
  Total Cell Count: 92
[3]
  Population Apoptotic (%): 62%
  Population Fragmented Nuclei (%): 39%
  Population Healthy Nuclei (%): 42%
  Population Hoechst High Intensity Objects (%): 15%
  Population Membrane Permeable-Phenotype (%): 7%
  Population Mitochondria Different-Phenotype (%): 2%
  Population Mitotic Cells (%): 37%
  Population Normal (%): 84%
  Population Pyknosed Nuclei (%): 18%
  Population Tubulin-Different-Phenotype (%): 10%
  Total Cell Count: 237
[4]
  Population Apoptotic (%): 20%
  Population Fragmented Nuclei (%): 57%
  Population Healthy Nuclei (%): 34%
  Population Hoechst High Intensity Objects (%): 36%
  Population Membrane Permeable-Phenotype (%): 18%
  Population Mitochondria Different-Phenotype (%): 4%
  Population Mitotic Cells (%): 80%
  Population Normal (%): 64%
  Population Pyknosed Nuclei (%): 7%
  Population Tubulin-Different-Phenotype (%): 18%
  Total Cell Count: 100
[5]
  Population Apoptotic (%): 61%
  Population Fragmented Nuclei (%): 29%
  Population Healthy Nuclei (%): 60%
  Population Hoechst High Intensity Objects (%): 47%
  Population Membrane Permeable-Phenotype (%): 1%
  Population Mitochondria Different-Phenotype (%): 26%
  Population Mitotic Cells (%): 38%
  Population Normal (%): 52%
  Population Pyknosed Nuclei (%): 9%
  Population Tubulin-Different-Phenotype (%): 38%
  Total Cell Count: 265
[6]
  Population Apoptotic (%): 66%
  Population Fragmented Nuclei (%): 31%
  Population Healthy Nuclei (%): 56%
  Population Hoechst High Intensity Objects (%): 37%
  Population Membrane Permeable-Phenotype (%): 7%
  Population Mitochondria Different-Phenotype (%): 48%
  Population Mitotic Cells (%): 33%
  Population Normal (%): 62%
  Population Pyknosed Nuclei (%): 12%
  Population Tubulin-Different-Phenotype (%): 70%
  Total Cell Count: 77
[7]
  Population Apoptotic (%): 70%
  Population Fragmented Nuclei (%): 33%
  Population Healthy Nuclei (%): 50%
  Population Hoechst High Intensity Objects (%): 19%
  Population Membrane Permeable-Phenotype (%): 3%
  Population Mitochondria Different-Phenotype (%): 4%
  Population Mitotic Cells (%): 30%
  Population Normal (%): 80%
  Population Pyknosed Nuclei (%): 16%
  Population Tubulin-Different-Phenotype (%): 10%
  Total Cell Count: 231
[8]
  Population Apoptotic (%): 0%
  Population Fragmented Nuclei (%): 61%
  Population Healthy Nuclei (%): 35%
  Population Hoechst High Intensity Objects (%): 29%
  Population Membrane Permeable-Phenotype (%): 4%
  Population Mitochondria Different-Phenotype (%): 9%
  Population Mitotic Cells (%): 100%
  Population Normal (%): 70%
  Population Pyknosed Nuclei (%): 3%
  Population Tubulin-Different-Phenotype (%): 14%
  Total Cell Count: 85

## CN(c1ccccc1CNc1nc(Nc2ccc3c(c2)CC(=O)N3)ncc1C(F)(F)F)S(C)(=O)=O
[3]
  Population Apoptotic (%): 77% and 66%
  Population Fragmented Nuclei (%): 25% and 30%
  Population Healthy Nuclei (%): 60% and 55%
  Population Hoechst High Intensity Objects (%): 16% and 14%
  Population Mitotic Cells (%): 22% and 33%
  Population Normal (%): 83% and 85%
  Population Pyknosed Nuclei (%): 13% and 14%
  Total Cell Count: 189 and 148
[4]
  Population Fragmented Nuclei (%): 56% and 49%
  Population Healthy Nuclei (%): 38% and 25%
  Population Hoechst High Intensity Objects (%): 39% and 31%
  Population Mitochondria Different-Phenotype (%): 5% and 14%
  Population Mitotic Cells (%): 100% and 64%
  Population Normal (%): 60% and 68%
  Total Cell Count: 83 and 80
[7]
  Population Apoptotic (%): 70% and 91%
  Population Fragmented Nuclei (%): 26% and 36%
  Population Healthy Nuclei (%): 55% and 54%
  Population Hoechst High Intensity Objects (%): 14% and 18%
  Population Membrane Permeable-Phenotype (%): 11%
  Population Normal (%): 85% and 81%
  Population Pyknosed Nuclei (%): 18% and 9%
  Total Cell Count: 176 and 163
[8]
  Population Fragmented Nuclei (%): 43% and 49%
  Population Healthy Nuclei (%): 47% and 28%
  Population Hoechst High Intensity Objects (%): 36% and 30%
  Population Membrane Permeable-Phenotype (%): 18% and 20%
  Population Mitochondria Different-Phenotype (%): 13% and 26%
  Population Normal (%): 63% and 69%
  Population Pyknosed Nuclei (%): 8% and 22%
  Total Cell Count: 73 and 76

## CNC(=O)Nc1ccc2c(c1)[C@@]1(CC2)OC(=O)N(CC(=O)N(Cc2ccc(F)cc2)[C@@H](C)C(F)(F)F)C1=O [A-486]
[1]
  Population Apoptotic (%): 68%
  Population Fragmented Nuclei (%): 21%
  Population Healthy Nuclei (%): 60%
  Population Hoechst High Intensity Objects (%): 9%
  Population Membrane Permeable-Phenotype (%): 31%
  Population Mitochondria Different-Phenotype (%): 4%
  Population Mitotic Cells (%): 31%
  Population Normal (%): 90%
  Population Pyknosed Nuclei (%): 18%
  Population Tubulin-Different-Phenotype (%): 55%
  Total Cell Count: 291
[2]
  Population Apoptotic (%): 75%
  Population Fragmented Nuclei (%): 57%
  Population Healthy Nuclei (%): 21%
  Population Hoechst High Intensity Objects (%): 34%
  Population Membrane Permeable-Phenotype (%): 41%
  Population Mitochondria Different-Phenotype (%): 8%
  Population Mitotic Cells (%): 25%
  Population Normal (%): 65%
  Population Pyknosed Nuclei (%): 21%
  Population Tubulin-Different-Phenotype (%): 91%
  Total Cell Count: 87
[3]
  Population Apoptotic (%): 55%
  Population Fragmented Nuclei (%): 24%
  Population Healthy Nuclei (%): 61%
  Population Hoechst High Intensity Objects (%): 14%
  Population Membrane Permeable-Phenotype (%): 7%
  Population Mitochondria Different-Phenotype (%): 5%
  Population Mitotic Cells (%): 45%
  Population Normal (%): 85%
  Population Pyknosed Nuclei (%): 14%
  Population Tubulin-Different-Phenotype (%): 7%
  Total Cell Count: 160
[4]
  Population Apoptotic (%): 33%
  Population Fragmented Nuclei (%): 57%
  Population Healthy Nuclei (%): 37%
  Population Hoechst High Intensity Objects (%): 29%
  Population Membrane Permeable-Phenotype (%): 15%
  Population Mitochondria Different-Phenotype (%): 10%
  Population Mitotic Cells (%): 66%
  Population Normal (%): 70%
  Population Pyknosed Nuclei (%): 5%
  Population Tubulin-Different-Phenotype (%): 45%
  Total Cell Count: 77
[5]
  Population Apoptotic (%): 56%
  Population Fragmented Nuclei (%): 23%
  Population Healthy Nuclei (%): 59%
  Population Hoechst High Intensity Objects (%): 14%
  Population Membrane Permeable-Phenotype (%): 17%
  Population Mitochondria Different-Phenotype (%): 6%
  Population Mitotic Cells (%): 43%
  Population Normal (%): 85%
  Population Pyknosed Nuclei (%): 17%
  Population Tubulin-Different-Phenotype (%): 46%
  Total Cell Count: 300
[6]
  Population Apoptotic (%): 71%
  Population Fragmented Nuclei (%): 63%
  Population Healthy Nuclei (%): 23%
  Population Hoechst High Intensity Objects (%): 33%
  Population Membrane Permeable-Phenotype (%): 50%
  Population Mitochondria Different-Phenotype (%): 16%
  Population Mitotic Cells (%): 28%
  Population Normal (%): 66%
  Population Pyknosed Nuclei (%): 13%
  Population Tubulin-Different-Phenotype (%): 66%
  Total Cell Count: 78
[7]
  Population Apoptotic (%): 60%
  Population Fragmented Nuclei (%): 30%
  Population Healthy Nuclei (%): 53%
  Population Hoechst High Intensity Objects (%): 14%
  Population Membrane Permeable-Phenotype (%): 12%
  Population Mitochondria Different-Phenotype (%): 1%
  Population Mitotic Cells (%): 39%
  Population Normal (%): 85%
  Population Pyknosed Nuclei (%): 15%
  Population Tubulin-Different-Phenotype (%): 8%
  Total Cell Count: 177
[8]
  Population Apoptotic (%): 100%
  Population Fragmented Nuclei (%): 56%
  Population Healthy Nuclei (%): 40%
  Population Hoechst High Intensity Objects (%): 38%
  Population Membrane Permeable-Phenotype (%): 25%
  Population Mitochondria Different-Phenotype (%): 0%
  Population Mitotic Cells (%): 0%
  Population Normal (%): 61%
  Population Pyknosed Nuclei (%): 4%
  Population Tubulin-Different-Phenotype (%): 10%
  Total Cell Count: 81

## CNCc1ccccc1-c1csc([C@@H](C)Nc2nc(C)nc3cc(OC)c(OC)cc23)c1 [BAY-293]
[3]
  Population Apoptotic (%): 45% and 52%
  Population Fragmented Nuclei (%): 29% and 38%
  Population Healthy Nuclei (%): 45% and 27%
  Population Membrane Permeable-Phenotype (%): 11% and 24%
  Population Mitotic Cells (%): 54% and 47%
  Population Normal (%): 58% and 87%
  Population Pyknosed Nuclei (%): 24% and 33%
[4]
  Population Apoptotic (%): 83% and 66%
  Population Fragmented Nuclei (%): 50% and 52%
  Population Healthy Nuclei (%): 17% and 31%
  Population Hoechst High Intensity Objects (%): 34% and 42%
  Population Membrane Permeable-Phenotype (%): 20% and 8%
  Population Mitotic Cells (%): 16% and 33%
  Population Normal (%): 65% and 57%
  Population Pyknosed Nuclei (%): 32% and 16%
  Population Tubulin-Different-Phenotype (%): 50% and 30%
[7]
  Population Apoptotic (%): 89% and 38%
  Population Fragmented Nuclei (%): 36% and 23%
  Population Hoechst High Intensity Objects (%): 16% and 40%
  Population Membrane Permeable-Phenotype (%): 11% and 4%
  Population Normal (%): 83% and 59%
  Population Pyknosed Nuclei (%): 56% and 28%
  Population Tubulin-Different-Phenotype (%): 22% and 14%
[8]
  Population Apoptotic (%): 66% and 90%
  Population Fragmented Nuclei (%): 52% and 60%
  Population Hoechst High Intensity Objects (%): 44%
  Population Normal (%): 55%
  Population Pyknosed Nuclei (%): 10% and 27%
  Population Tubulin-Different-Phenotype (%): 38% and 20%
